# Most compounds without a hit are left out; they make up all but 4.9% or so of the library.
# STAT1 activator = STAT1 signaling activators, primary screen, cell-based, HTS, luciferase reporter | NIH 3T3 STAT1-luciferase reporter, IFN-gamma, luminescence; 100% = IFN-gamma alone, no compound | activation (% of control), % at 5.5 µM | 200,000 compounds, 2.6% hits | AID 932, 2007;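 active = activation above the screen-wide mean activation plus 3 SD, cut at about 130% in these data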;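 note: raw ratio to IFN-gamma control signal so 100% means no change and 0% no light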
# APP 5'UTR act = activators of APP 5'UTR luciferase reporter, primary screen, SH-SY5Y cells. AID 1276, 2008. 190,000 compounds, 1% hits. activation, % at 2 µM. SH-SY5Y APP 5'UTR luciferase reporter, luminescence; zero percent = DMSO vehicle wells;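 active = activation above a set limit, based on mean plus 3 SD of controls, cut at about 140% in these data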
# STAT1 blocker = STAT1 signaling inhibitors, primary screen, cell-based, HTS, luciferase reporter; NIH 3T3 STAT1-luciferase reporter, IFN-gamma, luminescence; inhibition, % at 5.5 µM; 200,000 compounds, 0.35% hits;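 active = inhibition above a set limit, the mean inhibition across all tested compounds plus 3 SD, cut at about 34% in these data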;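 note: 0% = IFN-gamma with DMSO and 100% = IFN-gamma with 300 µM nifuroxazide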
# STAT3 activator = IL-6 driven STAT3 reporter potentiators, primary screen, U3A cells, luciferase, luminescence, MLSCN library | IL-6 STAT3-luciferase reporter; 100% = signal with IL-6 EC80 alone | activation (% of control), % at 5.6 µM | 190,000 compounds, 0.91% hits | AID 871, 2007;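 active = activation above the screen-wide mean of compound activation plus 3 SD, cut at about 130% in these data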;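 note: 0% = background luminescence of wells with medium and substrate only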
#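 system = STAT3-luciferase reporter U3A cells | reagent = IL-6 stimulus at 33 ng/mL final | timing = 1 h compound pre-exposure, 6 h IL-6 stimulation, 37 °C | measured by = luminescence | evaluation = % activation versus median of IL-6-stimulated wells | control set = IL-6-only wells as 100% reference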
# STAT3 inh = IL-6 driven STAT3 reporter inhibitors, primary screen, U3A cells, luciferase, luminescence, MLSCN library; 190,000 compounds, 0.89% hits; inhibition, % at 5.5 µM; IL-6 STAT3-luciferase reporter; host cell line lacks STAT1;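 active = inhibition above the mean inhibition across all screened compounds plus 3 SD, cut at about 44% in these data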;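 note: 0% = DMSO only wells and 100% = 100 µM nifuroxazide control wells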
# NF-kB neuron act = activators of NF-kB expression in neurons, primary screen, cell-based, HTS. human neuronal cells, NF-kB reporter expression; stronger effect = higher value. fold change at 12.5 µM. 190,000 compounds, 1.6% hits; in the data active = fold change above about 3.3
# * = called active by the depositor; . = no result given.
SMILES,STAT1 activator,APP 5'UTR act,STAT1 blocker,STAT3 activator,STAT3 inh,NF-kB neuron act
Cc1ccc(-c2nc(-c3cccnc3)no2)c(C)c1,147*,144*,-54,90,13,4.8*
O=C1NC2(C=Cc3c(ccc4ccccc34)O2)Oc2ccccc21 (centres undefined),141*,3,-46,114,-17,1.5
CCCC(C)C(=O)OCC(=O)Nc1ccc(Br)cc1 (centres undefined),97,-16,2,105,-4,0.92
CCn1c(CNC(=O)c2ccccc2F)nnc1SCC(=O)NC1CCCCC1C (centres undefined),95,6,4,107,-1,1
O=C(O)c1ccc(N2CC3CC(C2)c2cccc(=O)n2C3)c(NC(=S)Nc2ccc(Br)cc2)c1 (centres undefined),95,12,4,83,22,3.9*
O=C(c1ccccc1)c1nn(-c2ccc(Cl)cc2)c(=O)cc1C(F)(F)F,114,6,-16,134*,-42,2.1
Cc1cccc(C(=O)O/N=C(\N)c2cccc([N+](=O)[O-])c2)c1,130*,95,-33,107,3,2.9
COC(=O)C(C)Sc1ncnc2c1nnn2-c1ccc(F)cc1 (centres undefined),137*,14,-41,92,10,1.5
Cc1c(C(=O)Nc2cnccn2)oc2ccccc12,121,28,-23,124,-24,4.7*
O=c1c2ccccc2nc2ccc(NCc3cccs3)nn12,123,122,-28,94,13,3.4*
CC(C)(C)c1nnc2sc(SC/C(O)=C(\C#N)c3nc4ccccc4[nH]3)nn2c1=O,100,-6,0,105,0,0.6
c1ccc2c(-c3cn4ccccc4n3)c[nH]c2c1,150*,149*,-51,119,-17,3.4*
NC(=O)NCCC1=CCCCC1,98,-17,2,98,3,1
Nc1nc(COc2ccc(F)cc2Cl)nc(N2CCCCC2)n1,100,7,-2,92,13,0.72
Cc1occc1C(=O)Nc1ccc(OCc2ccccc2)cc1,129*,119,-32,93,10,3.3
Cc1ccccc1C(=O)c1ccc2c(c1)n(C)c(=O)n2C,102,3,-3,95,11,0.85
CCCCCn1nc(C)c(/C=N/NC(=O)c2ccoc2C)c1C,119,59,-20,101,0,1.2
Cc1cccc2c1-c1sc(C(=O)Nc3cccc([N+](=O)[O-])c3C)cc1CO2,98,5,2,86,23,0.98
CC(NC(=O)C(=O)NN=C1CCCCCCCCCCC1)c1ccccc1 (centres undefined),102,8,-3,105,0,0.98
Cc1ccccc1-c1nnc(-c2ccc(Br)cc2)o1,150*,69,-55,101,2,3
Cc1nc2c(-c3ccc(F)cc3)cnn2c2c1CCC2,130*,32,-35,107,3,1.8
COc1ccccc1C(=O)NNC(=S)NC(=O)c1sc2ccccc2c1Cl,102,6,-2,115,-19,0.92
CCC(C(=O)O)P(=O)(c1ccc(Cl)cc1)c1ccc(Cl)cc1 (centres undefined),104,16,-4,103,6,1.4
O=C(CCc1nnc(-c2ccc3c(c2)OCO3)o1)NC(c1ccccn1)C(F)(F)F (centres undefined),105,14,-5,95,12,.
COc1cccc(NC(=O)C(=S)NC2CCCCC2)c1,130*,156*,-34,79,31,7*
CCC(=O)Nc1ccc2c(c1)OCCO2,99,14,1,108,-7,0.86
O=C1C2C3C=CC(C3)C2C(=O)N1c1ccc(-c2nc3ccccc3o2)cc1 (centres undefined),143*,32,-47,102,2,1.3
CCOC(=O)C1(CCCc2ccccc2)CCN(C(=O)c2cnn(CC)c2)CC1,88,-15,12,101,2,1.1
Cc1nn(Cc2ccccc2)c(Cl)c1/C=C/C(=O)OCC(=O)N1CCCC1=O,98,22,0,105,-3,7*
